Results on 3 molecules are retold here after ChEMBL document CHEMBL4130541, “Nicrophorusamides A and B, Antibacterial Chlorinated Cyclic Peptides from a Gut Bacterium of the Carrion Beetle Nicrophorus concolor” (2017).

Experiment [1] has as its system Trichophyton mentagrophytes. The experiment in a line: Antifungal activity against Trichophyton mentagrophytes IFM 40996. It is filed as functional, organism-based.
In a further experiment the test system is Staphylococcus aureus. The experiment in a line: Antibacterial activity against Staphylococcus aureus ATCC 25923 after 24 hrs by two fold serial dilution method. It is filed as functional. The note with it: ATCC 25923, 24 h. The method in brief: (§1)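 Bacteria grown overnight in Mueller Hinton broth at 37 °C, centrifuged and washed twice with sterile water. Compounds dissolved in DMSO, then 2-fold serial dilutions 128 to 0.03 μg/mL in broth, final DMSO 1%. Inoculum ~10^7 cfu/mL added to reach final 5 × 10^5 cfu/mL. Incubated 24 h at 37 °C. MIC = lowest concentration inhibiting growth.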

For the next experiment, the system named is A549. The experiment in a line: Cytotoxicity against human A549 cells. It is filed as functional, cell-based.
A further experiment relates to Candida albicans. The experiment in a line: Antifungal activity against Candida albicans ATCC 10231. It is filed as functional, organism-based.
The subject of the next experiment is Enterococcus faecalis. The experiment in a line: Antibacterial activity against Enterococcus faecalis ATCC 19433 after 24 hrs by two fold serial dilution method. It is filed as functional. The following applies: ATCC 19433, 24 h. The method in brief: as §1
Another experiment has as its system Trichophyton rubrum. Briefly: Antifungal activity against Trichophyton rubrum NBRC 9185. It is filed as functional, organism-based.
A further experiment relates to MDA-MB-231. Briefly: Cytotoxicity against human MDA-MB-231 cells. It is filed as functional, cell-based.
The next experiment has as its system Enterococcus faecium. The experiment in a line: Antibacterial activity against Enterococcus faecium ATCC 19434 after 24 hrs by two fold serial dilution method. It is filed as functional. The following applies: ATCC 19434, 24 h. The method in brief:
as §1

The test system of the next experiment is K562. The experiment in a line: Cytotoxicity against human K562 cells. It is filed as functional, cell-based.
The test system of a further experiment is HCT-116. The experiment in a line: Cytotoxicity against human HCT116 cells. It is filed as functional, cell-based.
For another experiment, the system named is Escherichia coli. Briefly: Antibacterial activity against Escherichia coli ATCC 25922 after 24 hrs by two fold serial dilution method. It is filed as functional. The method in brief:
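Overnight culture grown in Mueller Hinton broth at 37 °C, centrifuged and washed twice in sterile water. Compound dissolved in DMSO, serially 2-fold diluted in MHB from 128 to 0.03 μg/mL, with DMSO held at 1% final. Inoculum 5 × 10^5 cfu/mL final. Incubated 24 h at 37 °C. MIC taken as the lowest concentration inhibiting growth.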

Another experiment concerns SK-HEP1. The experiment in a line: Cytotoxicity against human SKHEP1 cells. It is filed as functional, cell-based.
Another experiment has as its system Salmonella typhimurium. Briefly: Antibacterial activity against Salmonella enterica ATCC 14028 after 24 hrs by two fold serial dilution method. It is filed as functional. The method in brief:
as §1

Another experiment has as its system Aspergillus fumigatus. Briefly: Antifungal activity against Aspergillus fumigatus HIC 6094. It is filed as functional, organism-based.
The test system of a further experiment is SNU-638. The experiment in a line: Cytotoxicity against human SNU638 cells. It is filed as functional, cell-based.

SMILES strings stand for the structures. In brackets after ≈: the same amount, converted by molar mass. Activity calls are given as the source filed them. Non-standard residues stand in square brackets, D forms with d. Residues, ends and D or L forms follow the SMILES beside them. Trp(5-Cl) = N[C@@H](Cc1c[nH]c2ccc(Cl)cc12)C(=O)O; dAsn(3R-OH) = NC(=O)[C@H](O)[C@@H](N)C(=O)O; aIle = CC[C@@H](C)[C@H](N)C(=O)O; Orn = NCCC[C@H](N)C(=O)O

Turning to `CC[C@@H](C)[C@@H]1NC(=O)[C@@H](CC(C)C)NC(=O)[C@@H](C(C)C)NC(=O)[C@H](Cc2c[nH]c3ccc(Cl)cc23)NC(=O)[C@@H](CC(N)=O)NC(=O)[C@H](CCCN)NC1=O`, the result (in [1]; in the experiment on A549; in the experiment with Candida albicans; with Trichophyton rubrum; in the experiment on MDA-MB-231; with K562) was inactive. In addition, the result with HCT-116, with SK-HEP1, in the experiment on Aspergillus fumigatus and in the experiment with SNU-638 was inactive. Further, the MIC (usually the smallest concentration in the dilution series that meets the test's criterion for growth inhibition) worked out at 64 µg/mL (≈ 82.6 µM) against Staphylococcus aureus, 128 µg/mL (≈ 165 µM) with Enterococcus faecalis and 128 µg/mL (≈ 165 µM) in the experiment with Enterococcus faecium. Moreover, the MIC result in the experiment with Escherichia coli and with Salmonella typhimurium (Salmonella enterica subsp. enterica serovar Typhimurium) was “inactive” throughout.
`CC[C@@H](C)[C@@H]1NC(=O)[C@@H](CC(C)C)NC(=O)[C@@H](C(C)C)NC(=O)[C@H](Cc2c[nH]c3ccc(Cl)cc23)NC(=O)[C@@H]([C@@H](O)C(N)=O)NC(=O)[C@H](CCCN)NC1=O` (cyclo([Orn][dAsn(3R-OH)][Trp(5-Cl)][dV][dL][aIle])): the outcome (in experiment [1]; with A549; with Candida albicans; with Trichophyton rubrum; in the experiment with MDA-MB-231; with K562) was inactive. The result in the experiment with HCT-116, in the experiment on SK-HEP1, in the experiment with Aspergillus fumigatus and in the experiment with SNU-638 was inactive. For the same molecule, the MIC against Staphylococcus aureus was 8 µg/mL (≈ 10.1 µM); against Enterococcus faecalis, 16 µg/mL (≈ 20.2 µM); with Enterococcus faecium, 16 µg/mL (≈ 20.2 µM); against Salmonella typhimurium (ATCC 14028, 24 h), 16 µg/mL (≈ 20.2 µM). Moreover, the MIC result in the experiment on Escherichia coli was “inactive”.
On to `CC1(C)S[C@@H]2[C@H](NC(=O)[C@H](N)c3ccccc3)C(=O)N2[C@H]1C(=O)O` [AMPICILLIN], for which the MIC against Staphylococcus aureus came out at 0.13 µg/mL (≈ 0.372 µM); with Enterococcus faecalis, 0.5 µg/mL (≈ 1.43 µM); against Enterococcus faecium it was 0.25 µg/mL (≈ 0.715 µM); with Escherichia coli (ATCC 25922, 24 h) it was 8 µg/mL (≈ 22.9 µM); in the experiment with Salmonella typhimurium (ATCC 14028, 24 h), 0.13 µg/mL (≈ 0.372 µM).
